Experimental data published in ChEMBL document CHEMBL1158358, “Synthesis, antimicrobial and cytotoxic activities of some 5-arylidene-4-thioxo-thiazolidine-2-ones” (Eur J Med Chem, 2009).
Values after ≈ are worked out from the molar mass of the structure shown.

Experiments:
Type in all cases: functional
Staphylococcus aureus [1] = assay: Antimicrobial activity against multidrug-resistant Staphylococcus aureus H.C. 21141 isolate after 20 hrs by twofold serial dilution technique; conditions: H.C. 21141, 20 h
Summary of the method: (§1)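 Twofold serial dilution MIC in agar plates against Gram-positive strains and multidrug-resistant clinical isolates. Inoculum applied was 10⁵ CFU/plate. Plates with culture medium plus DMSO served as negative control. MIC was read after incubation at 35 °C for 20 h.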

Bacillus subtilis [2] = assay: Antimicrobial activity against Bacillus subtilis UFPEDA 16 after 20 hrs by twofold serial dilution technique; conditions: UFPEDA 16, 20 h
Summary of the method: (§2)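 MIC was determined by twofold serial dilution. Bacteria were tested in plates at 10⁵ CFU/plate and read after 20 h. C. albicans was tested in tubes at 10³ CFU/tube and read after 48 h. All incubations were at 35 °C. Medium plus DMSO served as the negative control.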

Staphylococcus aureus [3] = assay: Antimicrobial activity against multidrug-resistant Staphylococcus aureus H.C. 20981 isolate after 20 hrs by twofold serial dilution technique; conditions: H.C. 20981, 20 h; summary of the method: as §1
Serratia marcescens = assay: Antimicrobial activity against Serratia marcescens UFPEDA 398 at 300 ug/disk after 24 hrs by disk diffusion method; conditions: UFPEDA 398, 24 h, read-out: IZ
Summary of the method: (§3)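 Preliminary screen by disk diffusion. Paper disks (6 mm) holding 300 µg of compound were placed on agar plates inoculated with a standardized microbial suspension. DMSO-only disks served as negative controls. A mean inhibition zone below 7 mm was scored as no sensitivity. Values are means, n = 3.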

Micrococcus luteus [4] = assay: Antimicrobial activity against Micrococcus luteus UFPEDA 06 after 20 hrs by twofold serial dilution technique; conditions: UFPEDA 06, 20 h; summary of the method: as §2
Enterococcus faecalis [5] = assay: Antimicrobial activity against Enterococcus faecalis UFPEDA 138 at 300 ug/disk after 24 hrs by disk diffusion method; conditions: UFPEDA 138, 24 h, read-out: IZ; summary of the method: as §3
Enterococcus faecalis [6] = assay: Antimicrobial activity against multidrug-resistant Enterococcus faecalis H.C. 21752 isolate after 20 hrs by twofold serial dilution technique; conditions: H.C. 21752, 20 h; summary of the method: as §1
NCI-H292 [7] = assay: Cytotoxicity against human NCI-H292 cells at 2.5 ug/mL after 72 hrs by MTT assay; conditions: NCI-H292, 72 h, read-out: GI
Summary of the method: (§4)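 MTT antiproliferative assay. Cells were diluted to 10⁵ cells/mL in 96-well plates and preincubated for 24 h at 37 °C in humid 5% CO₂. Compounds or vincristine (reference) were then added. Formazan was dissolved and OD read at 540 nm, compared with medium-only control cells. Run in triplicate.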

Bacillus subtilis [8] = assay: Antimicrobial activity against Bacillus subtilis UFPEDA 16 at 300 ug/disk after 24 hrs by disk diffusion method; conditions: UFPEDA 16, 24 h, read-out: IZ; summary of the method: as §3
Candida albicans [9] = assay: Antimicrobial activity against Candida albicans UFPEDA 1007 at 300 ug/disk after 48 hrs by disk diffusion method; conditions: UFPEDA 1007, 48 h, read-out: IZ; summary of the method: as §3
NCI-H292 [10] = assay: Cytotoxicity against human NCI-H292 cells at 10 ug/mL after 72 hrs by MTT assay; conditions: NCI-H292, 72 h, read-out: GI; summary of the method: as §4
Enterococcus faecalis [11] = assay: Antimicrobial activity against Enterococcus faecalis UFPEDA 138 after 20 hrs by twofold serial dilution technique; conditions: UFPEDA 138, 20 h; summary of the method: as §2
Pseudomonas aeruginosa = assay: Antimicrobial activity against Pseudomonas aeruginosa UFPEDA 39 at 300 ug/disk after 24 hrs by disk diffusion method; conditions: UFPEDA 39, 24 h, read-out: IZ; summary of the method: as §3
Enterococcus faecalis [12] = assay: Antimicrobial activity against multidrug-resistant Enterococcus faecalis H.C. 21944 isolate after 20 hrs by twofold serial dilution technique; conditions: H.C. 21944, 20 h; summary of the method: as §1
NCI-H292 [13] = assay: Cytotoxicity against human NCI-H292 cells at 1.25 ug/mL after 72 hrs by MTT assay; conditions: NCI-H292, 72 h, read-out: GI; summary of the method: as §4
Micrococcus luteus [14] = assay: Antimicrobial activity against Micrococcus luteus UFPEDA 06 at 300 ug/disk after 24 hrs by disk diffusion method; conditions: UFPEDA 06, 24 h, read-out: IZ; summary of the method: as §3
[15] = test system: Mycolicibacterium smegmatis; assay: Antimicrobial activity against Mycobacterium smegmatis UFPEDA 71 after 20 hrs by twofold serial dilution technique; conditions: UFPEDA 71, 20 h; summary of the method: as §2
HEp-2 [16] = assay: Cytotoxicity against human Hep2 cells at 1.25 ug/mL after 72 hrs by MTT assay; conditions: HEp-2, 72 h, read-out: GI; summary of the method: as §4
Staphylococcus [17] = assay: Antimicrobial activity against coagulase-negative Staphylococcus H.A.M. 338 isolate after 20 hrs by twofold serial dilution technique; conditions: H.A.M. 338, 20 h; summary of the method: as §2
[18] = test system: Mycolicibacterium smegmatis; assay: Antimicrobial activity against Mycobacterium smegmatis UFPEDA 71 at 300 ug/disk after 24 hrs by disk diffusion method; conditions: UFPEDA 71, 24 h, read-out: IZ; summary of the method: as §3
Staphylococcus aureus [19] = assay: Antimicrobial activity against Staphylococcus aureus UFPEDA 01 after 20 hrs by twofold serial dilution technique; conditions: UFPEDA 01, 20 h; summary of the method: as §1
Staphylococcus aureus [20] = assay: Antimicrobial activity against Staphylococcus aureus UFPEDA 01 at 300 ug/disk after 24 hrs by disk diffusion method; conditions: UFPEDA 01, 24 h, read-out: IZ; summary of the method: as §3
Staphylococcus aureus [21] = assay: Antimicrobial activity against multidrug-resistant Staphylococcus aureus H.C. 20489 isolate after 20 hrs by twofold serial dilution technique; conditions: H.C. 20489, 20 h; summary of the method: as §1
HEp-2 [22] = assay: Cytotoxicity against human Hep2 cells at 5 ug/mL after 72 hrs by MTT assay; conditions: HEp-2, 72 h, read-out: GI; summary of the method: as §4
HEp-2 [23] = assay: Cytotoxicity against human Hep2 cells at 2.5 ug/mL after 72 hrs by MTT assay; conditions: HEp-2, 72 h, read-out: GI; summary of the method: as §4
Escherichia coli = assay: Antimicrobial activity against Escherichia coli UFPEDA 224 at 300 ug/disk after 24 hrs by disk diffusion method; conditions: UFPEDA 224, 24 h, read-out: IZ; summary of the method: as §3
Staphylococcus aureus [24] = assay: Antimicrobial activity against multidrug-resistant Staphylococcus aureus H.C. 21036 isolate after 20 hrs by twofold serial dilution technique; conditions: H.C. 21036, 20 h; summary of the method: as §1
Staphylococcus aureus [25] = assay: Antimicrobial activity against multidrug-resistant Staphylococcus aureus H.C. 20905 isolate after 20 hrs by twofold serial dilution technique; conditions: H.C. 20905, 20 h; summary of the method: as §1
Enterococcus faecalis [26] = assay: Antimicrobial activity against multidrug-resistant Enterococcus faecalis H.C. 24708 isolate after 20 hrs by twofold serial dilution technique; conditions: H.C. 24708, 20 h; summary of the method: as §1
HEp-2 [27] = assay: Cytotoxicity against human Hep2 cells at 10 ug/mL after 72 hrs by MTT assay; conditions: HEp-2, 72 h, read-out: GI; summary of the method: as §4
Candida albicans [28] = assay: Antimicrobial activity against Candida albicans UFPEDA 1007 after 48 hrs by twofold serial dilution technique; conditions: UFPEDA 1007, 48 h; summary of the method: as §2
NCI-H292 [29] = assay: Cytotoxicity against human NCI-H292 cells at 5 ug/mL after 72 hrs by MTT assay; conditions: NCI-H292, 72 h, read-out: GI; summary of the method: as §4
Enterococcus faecalis [30] = assay: Antimicrobial activity against multidrug-resistant Enterococcus faecalis H.C. 24962 isolate after 20 hrs by twofold serial dilution technique; conditions: H.C. 24962, 20 h; summary of the method: as §1
Staphylococcus aureus [31] = assay: Antimicrobial activity against multidrug-resistant Staphylococcus aureus H.C. 20794 isolate after 20 hrs by twofold serial dilution technique; conditions: H.C. 20794, 20 h; summary of the method: as §1
Staphylococcus [32] = assay: Antimicrobial activity against coagulase-negative Staphylococcus H.A.M. 278 isolate after 20 hrs by twofold serial dilution technique; conditions: H.A.M. 278, 20 h; summary of the method: as §2

`O=C1NC(=S)/C(=C/c2cccc(Cl)c2)S1` showed an MIC (Staphylococcus aureus [1]) of 8 µg/mL (≈ 31.3 µM), an MIC (Bacillus subtilis [2]) of 8 µg/mL (≈ 31.3 µM) and an MIC (Staphylococcus aureus [3]) of 2 µg/mL (≈ 7.82 µM). For the same molecule, the zone of inhibition at 300 µg/disc (Serratia marcescens) was under 7 mm, the MIC (Micrococcus luteus [4]) was 8 µg/mL (≈ 31.3 µM) and the zone of inhibition at 300 µg/disc (Enterococcus faecalis [5]) was 22 mm. It also gave an MIC (Enterococcus faecalis [6]) of 4 µg/mL (≈ 15.6 µM), an inhibition of growth at 2.5 µg/mL (NCI-H292 [7]) of 11.2% and a zone of inhibition at 300 µg/disc (Bacillus subtilis [8]) of 25 mm. For the same molecule, the zone of inhibition at 300 µg/disc (Candida albicans [9]) was 13 mm, the inhibition of growth at 10 µg/mL (NCI-H292 [10]) was 30.9% and the MIC (Enterococcus faecalis [11]) was 8 µg/mL (≈ 31.3 µM). The zone of inhibition at 300 µg/disc (Pseudomonas aeruginosa) was under 7 mm, the MIC (Enterococcus faecalis [12]) was 4 µg/mL (≈ 15.6 µM) and the inhibition of growth at 1.25 µg/mL (NCI-H292 [13]) was 3.35%. The zone of inhibition at 300 µg/disc (Micrococcus luteus [14]) was 29 mm, the MIC [15] was 16 µg/mL (≈ 62.6 µM) and the inhibition of growth at 1.25 µg/mL (HEp-2 [16]) was -0.36%. It also gave an MIC (Staphylococcus [17]) of 2 µg/mL (≈ 7.82 µM), a zone of inhibition at 300 µg/disc [18] of 24 mm and an MIC (Staphylococcus aureus [19]) of 2 µg/mL (≈ 7.82 µM). For the same molecule, the zone of inhibition at 300 µg/disc (Staphylococcus aureus [20]) was 31 mm, the MIC (Staphylococcus aureus [21]) was 2 µg/mL (≈ 7.82 µM) and the inhibition of growth at 5 µg/mL (HEp-2 [22]) was 17.6%. The inhibition of growth at 2.5 µg/mL (HEp-2 [23]) was 5.44%, the zone of inhibition at 300 µg/disc (Escherichia coli) was under 7 mm and the MIC (Staphylococcus aureus [24]) was 2 µg/mL (≈ 7.82 µM). It also gave an MIC (Staphylococcus aureus [25]) of 2 µg/mL (≈ 7.82 µM), an MIC (Enterococcus faecalis [26]) of 4 µg/mL (≈ 15.6 µM) and an inhibition of growth at 10 µg/mL (HEp-2 [27]) of 18.8%. For the same molecule, the MIC (Candida albicans [28]) was 32 µg/mL (≈ 125 µM), the inhibition of growth at 5 µg/mL (NCI-H292 [29]) was 21.6% and the MIC (Enterococcus faecalis [30]) was 4 µg/mL (≈ 15.6 µM). It also gave an MIC (Staphylococcus aureus [31]) of 2 µg/mL (≈ 7.82 µM) and an MIC (Staphylococcus [32]) of 16 µg/mL (≈ 62.6 µM).
`O=C1NC(=S)/C(=C/c2ccc(Br)cc2)S1` gave an MIC (Staphylococcus aureus [1]) of 4 µg/mL (≈ 13.3 µM), an MIC (Bacillus subtilis [2]) of 2 µg/mL (≈ 6.66 µM) and an MIC (Staphylococcus aureus [3]) of 4 µg/mL (≈ 13.3 µM). For the same molecule, the zone of inhibition at 300 µg/disc (Serratia marcescens) was under 7 mm, the MIC (Micrococcus luteus [4]) was 8 µg/mL (≈ 26.6 µM) and the zone of inhibition at 300 µg/disc (Enterococcus faecalis [5]) was 17 mm. For the same molecule, the MIC (Enterococcus faecalis [6]) was 8 µg/mL (≈ 26.6 µM), the inhibition of growth at 2.5 µg/mL (NCI-H292 [7]) was 1.19% and the zone of inhibition at 300 µg/disc (Bacillus subtilis [8]) was 18 mm. For the same molecule, the zone of inhibition at 300 µg/disc (Candida albicans [9]) was 15 mm, the inhibition of growth at 10 µg/mL (NCI-H292 [10]) was 36.5% and the MIC (Enterococcus faecalis [11]) was 16 µg/mL (≈ 53.3 µM). For the same molecule, the zone of inhibition at 300 µg/disc (Pseudomonas aeruginosa) was under 7 mm, the MIC (Enterococcus faecalis [12]) was 8 µg/mL (≈ 26.6 µM) and the inhibition of growth at 1.25 µg/mL (NCI-H292 [13]) was 1.1%. For the same molecule, the zone of inhibition at 300 µg/disc (Micrococcus luteus [14]) was 21 mm, the MIC [15] was 4 µg/mL (≈ 13.3 µM) and the inhibition of growth at 1.25 µg/mL (HEp-2 [16]) was -3.16%. For the same molecule, the MIC (Staphylococcus [17]) was 4 µg/mL (≈ 13.3 µM), the zone of inhibition at 300 µg/disc [18] was 17 mm and the MIC (Staphylococcus aureus [19]) was 4 µg/mL (≈ 13.3 µM). For the same molecule, the zone of inhibition at 300 µg/disc (Staphylococcus aureus [20]) was 23 mm, the MIC (Staphylococcus aureus [21]) was 4 µg/mL (≈ 13.3 µM) and the inhibition of growth at 5 µg/mL (HEp-2 [22]) was 15.4%. For the same molecule, the inhibition of growth at 2.5 µg/mL (HEp-2 [23]) was -0.36%, the zone of inhibition at 300 µg/disc (Escherichia coli) was under 7 mm and the MIC (Staphylococcus aureus [24]) was 4 µg/mL (≈ 13.3 µM). It also gave an MIC (Staphylococcus aureus [25]) of 4 µg/mL (≈ 13.3 µM), an MIC (Enterococcus faecalis [26]) of 8 µg/mL (≈ 26.6 µM) and an inhibition of growth at 10 µg/mL (HEp-2 [27]) of 18.2%. The MIC (Candida albicans [28]) was 32 µg/mL (≈ 107 µM), the inhibition of growth at 5 µg/mL (NCI-H292 [29]) was 16.6% and the MIC (Enterococcus faecalis [30]) was 8 µg/mL (≈ 26.6 µM). The MIC (Staphylococcus aureus [31]) was 2 µg/mL (≈ 6.66 µM) and the MIC (Staphylococcus [32]) was 4 µg/mL (≈ 13.3 µM).
